Key:
Homo sapiens = species on record: Homo sapiens; assay: Selectivity ratio of Ki for human D2L receptor expressed in HEK293 cell membranes to Ki for human 5HT7BR expressed in HEK293 cell membranes; type: cell-based
Summary of the method: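 Membranes from HEK293 cells stably expressing human 5-HT1A, 5-HT7b or D2L receptors. Buffers all 50 mM Tris HCl with 4 mM MgCl2 and 0.1% ascorbate. 5-HT1A: 0.1 mM EDTA, 10 µM pargyline, 2.5 nM [3H]-8-OH-DPAT, room temperature. 5-HT7b: 10 µM pargyline, 0.8 nM [3H]-5-CT, 37°C. D2L: EDTA, NaCl, KCl, CaCl2, 2.5 nM [3H]-raclopride, 37°C. Incubation 1 h; nonspecific binding 10 µM 5-HT (haloperidol for D2L). Seven concentrations (10^-10–10^-4 M) in triplicate; filtration; Ki by Cheng-Prusoff; at least two experiments.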

[1] = target: T1, Adrenergic receptor alpha-1 (Rattus norvegicus, UniProt P15823+P23944+P43140); assay: Displacement of [3H]-prazosin from alpha1-adrenergic receptor in rat brain cortex after 30 mins by Microbeta scintillation counting method
T1 sequence (P15823 whole entry): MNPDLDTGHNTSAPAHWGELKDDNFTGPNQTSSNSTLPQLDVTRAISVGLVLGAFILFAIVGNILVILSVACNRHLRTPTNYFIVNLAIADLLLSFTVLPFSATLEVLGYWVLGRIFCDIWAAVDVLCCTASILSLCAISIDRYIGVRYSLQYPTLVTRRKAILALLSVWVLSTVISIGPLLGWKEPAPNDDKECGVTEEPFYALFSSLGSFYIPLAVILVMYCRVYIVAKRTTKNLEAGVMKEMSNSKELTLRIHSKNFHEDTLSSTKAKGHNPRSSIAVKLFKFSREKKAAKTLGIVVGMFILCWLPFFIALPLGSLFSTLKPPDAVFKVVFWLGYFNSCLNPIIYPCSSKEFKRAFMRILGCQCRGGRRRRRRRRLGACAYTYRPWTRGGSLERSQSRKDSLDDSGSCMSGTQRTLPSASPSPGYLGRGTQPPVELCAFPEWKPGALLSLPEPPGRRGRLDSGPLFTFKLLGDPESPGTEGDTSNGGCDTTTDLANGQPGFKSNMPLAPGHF
T1 sequence (P23944 whole entry): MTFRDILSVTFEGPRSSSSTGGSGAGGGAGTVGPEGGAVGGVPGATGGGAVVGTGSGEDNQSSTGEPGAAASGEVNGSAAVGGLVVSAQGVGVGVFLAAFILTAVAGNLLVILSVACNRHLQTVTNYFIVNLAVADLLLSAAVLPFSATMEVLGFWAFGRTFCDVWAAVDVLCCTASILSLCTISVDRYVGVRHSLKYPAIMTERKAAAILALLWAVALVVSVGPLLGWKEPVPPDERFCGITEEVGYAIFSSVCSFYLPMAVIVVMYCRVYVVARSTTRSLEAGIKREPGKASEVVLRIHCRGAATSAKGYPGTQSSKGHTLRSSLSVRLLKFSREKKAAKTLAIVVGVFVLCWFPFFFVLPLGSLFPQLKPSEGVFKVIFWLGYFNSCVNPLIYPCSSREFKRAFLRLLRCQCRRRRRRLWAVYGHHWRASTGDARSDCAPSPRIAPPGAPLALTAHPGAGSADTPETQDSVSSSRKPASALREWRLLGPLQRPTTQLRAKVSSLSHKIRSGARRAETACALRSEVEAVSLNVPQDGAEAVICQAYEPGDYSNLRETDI
T1 sequence (P43140 whole entry): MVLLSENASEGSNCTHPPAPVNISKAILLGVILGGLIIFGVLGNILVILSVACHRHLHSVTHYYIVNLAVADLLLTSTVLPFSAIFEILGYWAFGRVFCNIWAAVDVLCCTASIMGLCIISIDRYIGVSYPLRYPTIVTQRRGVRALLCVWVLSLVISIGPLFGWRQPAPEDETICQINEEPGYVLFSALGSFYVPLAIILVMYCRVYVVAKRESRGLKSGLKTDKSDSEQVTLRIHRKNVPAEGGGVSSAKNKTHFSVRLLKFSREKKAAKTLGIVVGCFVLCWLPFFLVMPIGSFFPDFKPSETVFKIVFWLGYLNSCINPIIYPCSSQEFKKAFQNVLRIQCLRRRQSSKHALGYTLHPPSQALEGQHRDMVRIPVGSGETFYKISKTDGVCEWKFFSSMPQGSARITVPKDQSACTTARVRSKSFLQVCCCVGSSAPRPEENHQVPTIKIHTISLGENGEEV

D(2) dopamine receptor = D(2) dopamine receptor (Homo sapiens, UniProt P14416); assay: Displacement of [3H]-raclopride from human D2L receptor expressed in HEK293 cell membranes after 1 hr by Microbeta scintillation counting method
Mus musculus [2] = assay: Anxiolytic-like activity in Swiss albino mouse assessed as number of punished crossings at 10 mg/kg, ip administered 60 mins prior to test and measured post 3 secs of electric shock by four-plate test (reference value: 3.8 to 4 /min); type: functional
Mus musculus [3] = assay: Antidepressant like activity in Swiss albino mouse assessed as immobility time at 10 mg/kg, ip administered 60 mins prior to test and measured last 4 mins of 6 mins test by forced swimming test (reference value: 159.78 to 183.56 secs); type: functional
Mus musculus [4] = assay: Antidepressant like activity in Swiss albino mouse assessed as immobility time at 5 mg/kg, ip administered 60 mins prior to test and measured last 4 mins of 6 mins test by forced swimming test (reference value: 159.78 to 183.56 secs); type: functional
Mus musculus [5] = assay: Effect on spontaneous locomotor activity in Swiss albino mouse at 10 mg/kg, ip administered 60 mins prior to test and measured for 3 to 6 mins; type: ADME, organism-based; settings: in vivo
Summary of the method: (§1)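 Male Swiss Albino mice given compound or vehicle (1% Tween 80, 10 ml/kg) i.p. 60 min before test. Each mouse placed alone in a cage for 30 min habituation. Ambulation (photobeam channel crossings) then recorded over a 3–6 min session. Means ± SEM.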

Mus musculus [6] = assay: Antidepressant like activity in Swiss albino mouse assessed as decrease in immobility time at 10 mg/kg, ip administered 60 mins prior to test and measured last 4 mins of 6 mins test by forced swimming test relative to control; type: functional; set-up: scale not given: the % may be the effect or the level left
Mus musculus [7] = assay: Anxiolytic-like activity in Swiss albino mouse assessed as number of punished crossings at 20 mg/kg, ip administered 60 mins prior to test and measured post 3 secs of electric shock by four-plate test (reference value: 3.8 to 4 /min); type: functional
Mus musculus [8] = assay: Anxiolytic-like activity in Swiss albino mouse assessed as number of punished crossings at 5 mg/kg, ip administered 60 mins prior to test and measured post 3 secs of electric shock by four-plate test (reference value: 3.8 to 4 /min); type: functional
Mus musculus [9] = assay: Antidepressant like activity in Swiss albino mouse assessed as immobility time at 20 mg/kg, ip administered 60 mins prior to test and measured last 4 mins of 6 mins test by forced swimming test (reference value: 159.78 to 183.56 secs); type: functional
Mus musculus [10] = assay: Effect on spontaneous locomotor activity in Swiss albino mouse at 20 mg/kg, ip administered 60 mins prior to test and measured for 3 to 6 mins; type: ADME, organism-based; settings: in vivo; summary of the method: as §1
Mus musculus [11] = assay: Anxiolytic-like activity in Swiss albino mouse assessed as number of punished crossings at 40 mg/kg, ip administered 60 mins prior to test and measured post 3 secs of electric shock by four-plate test (reference value: 3.8 to 4 /min); type: functional

Sequence of D(2) dopamine receptor (P14416 whole entry): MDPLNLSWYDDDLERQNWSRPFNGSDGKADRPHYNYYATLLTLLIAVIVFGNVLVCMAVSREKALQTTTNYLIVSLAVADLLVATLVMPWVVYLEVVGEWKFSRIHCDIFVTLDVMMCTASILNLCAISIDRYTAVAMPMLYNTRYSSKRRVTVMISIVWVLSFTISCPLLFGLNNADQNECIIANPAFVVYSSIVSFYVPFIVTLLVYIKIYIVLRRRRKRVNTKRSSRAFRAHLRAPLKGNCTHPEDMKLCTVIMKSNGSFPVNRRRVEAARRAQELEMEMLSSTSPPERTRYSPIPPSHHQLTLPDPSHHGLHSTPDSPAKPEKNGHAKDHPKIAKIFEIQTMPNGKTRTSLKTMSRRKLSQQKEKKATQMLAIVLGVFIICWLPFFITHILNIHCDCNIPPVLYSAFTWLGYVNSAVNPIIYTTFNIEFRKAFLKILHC

Row | Compound | Ratio Ki (Homo sapiens) | Ki [1] [nM] | Ki (D(2) dopamine receptor) [nM] | Activity (Mus musculus [2]) [min⁻¹] | Time (Mus musculus [3]) [s] | Time (Mus musculus [4]) [s] | Activity (Mus musculus [5]) | Activity (Mus musculus [6]) [%] | Activity (Mus musculus [7]) [min⁻¹] | Activity (Mus musculus [8]) [min⁻¹] | Time (Mus musculus [9]) [s] | Activity (Mus musculus [10]) | Activity (Mus musculus [11]) [min⁻¹]
1 | CC1(c2ccc(Cl)cc2)NC(=O)N(CC(O)CN2CCN(c3ccccc3C#N)CC2)C1=O.Cl (racemic) | 140 to 190 | 250 | 1280 |  |  |  |  |  |  |  |  |  | 
2 | COc1ccccc1N1CCN(CC(O)CN2C(=O)NC(C)(c3ccc(Br)cc3)C2=O)CC1.Cl (racemic) |  | 167 | 267 | 3.1 | 179.44 | 184.22 | Non-Toxic | 50 | 2.2 | 3.1 | 91.13 |  | 
3 | CC1(c2ccc(Br)cc2)NC(=O)N(CC(O)CN2CCN(c3ccccc3C#N)CC2)C1=O.Cl (racemic) |  | 200 | 506 | 3.9 | 136.63 | 156.33 |  |  | 3.7 |  | 55.33 | Non-Toxic | 4.3
